Data set [1] is described as follows: Ratio of AUC in Wistar rat tissue cage fluid to MIC for Staphylococcus epidermidis ATCC 27626 at 25 mg/kg, ip measured on day 4. In kind it is functional. The conditions noted are these: route intraperitoneal.
The nature of data set [2]: AUC in Staphylococcus epidermidis ATCC 27626 infected Wistar rat serum at 25 mg/kg, ip measured on day 4. Format: ADME, organism-based. Set-up: dose 25 mg/kg, route intraperitoneal.
Data set [3] relates to Staphylococcus aureus. The data set is described as follows: Antimicrobial activity against […] Staphylococcus aureus ATCC 29213 tissue cage Wistar rat infected model assessed as bacterial load reduction at 25 mg/kg, ip bid treated for 7 days measured 24 hrs after last dose (reference value: 6.8 +/-0.8 logCFU/ml). In kind it is functional. The conditions noted are these: route intraperitoneal.

Data set [4] in a line: Cmax in Staphylococcus epidermidis ATCC 27626 infected Wistar rat tissue cage fluid at 25 mg/kg, ip measured on day 4. More on the design: dose 25 mg/kg, route intraperitoneal. Format: ADME, organism-based.
The subject of data set [5] is Staphylococcus aureus. The data set is described as follows: Antimicrobial activity against stationary phase culture of […] Staphylococcus aureus ATCC 29213 by macrodilution method. In kind it is functional. The essentials: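 Macrodilution MIC and MBC. MIC: lowest concentration inhibiting macroscopic growth. MBC: lowest concentration killing 99.9% of the initial inoculum. Log-phase cultures were used, and MBC was also determined in stationary phase. Subcultures were streaked down the plate centre and left to dry before spreading, to avoid carryover.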

Data set [6] is described as follows: Ratio of Cmax in Wistar rat tissue cage fluid to MIC for Staphylococcus epidermidis ATCC 27626 at 25 mg/kg, ip measured on day 4. In kind it is functional. The conditions noted are these: route intraperitoneal.
Data set [7] relates to Staphylococcus aureus. The data set is described as follows: Bactericidal activity against log phase culture of […] Staphylococcus aureus ATCC 29213 at 8 times MIC. In kind it is functional, organism-based. The essentials: (§1)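 24-h killing curves in log phase using subinhibitory and clinically available concentrations, single drug or with rifampin. Bactericidal activity is a ≥3-log10 CFU/ml fall from the initial inoculum at 24 h.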

A short description of data set [8]: AUC in Staphylococcus epidermidis ATCC 27626 infected Wistar rat tissue cage fluid at 25 mg/kg, ip measured on day 4. Format: ADME, organism-based. More on the design: dose 25 mg/kg, route intraperitoneal.
Data set [9] in a line: AUC in Escherichia coli ATCC 35218 infected Wistar rat serum at 100 mg/kg/day, ip measured on day 4. More on the design: route intraperitoneal. In kind it is ADME, organism-based.
A short description of data set [10]: AUC in Escherichia coli ATCC 35218 infected Wistar rat serum at 50 mg/kg/day, ip measured on day 4. Format: ADME, organism-based. More on the design: route intraperitoneal.
Data set [11] concerns Staphylococcus aureus. The data set is described as follows: Antimicrobial activity against […] Staphylococcus aureus ATCC 29213 at 2 times MIC in presence of rifampin. Format: functional, organism-based. An outline of the steps:
as §1

Data set [12] deals with Staphylococcus aureus. The data set is described as follows: Antimicrobial activity against […] Staphylococcus aureus ATCC 29213 coverslip Wistar rat infected model assessed as bacterial load reduction at 100 mg/kg/day, ip treated for 14 days measured 24 hrs after last dose (reference value: 5.4 +/- 1 logCFU/ml). In kind it is functional. The conditions noted are these: route intraperitoneal.

Data set [13] deals with Staphylococcus aureus. The data set is described as follows: Antimicrobial activity against methicillin-resistant Staphylococcus aureus ATCC 29213 tissue cage Wistar rat infected model assessed as bacterial load reduction at 50 mg/kg/day, ip treated for 7 days measured 24 hrs after last dose (reference value: 6.8 +/-0.8 logCFU/ml). Format: functional. The conditions noted are these: route intraperitoneal.

Data set [14] is described as follows: AUC in Escherichia coli ATCC 35218 infected Wistar rat tissue cage fluid at 50 mg/kg/day, ip measured on day 4. In kind it is ADME, organism-based. More on the design: route intraperitoneal.
Data set [15] relates to Staphylococcus aureus. The data set is described as follows: Antimicrobial activity against […] Staphylococcus aureus ATCC 29213 coverslip Wistar rat infected model assessed as bacterial load reduction at 100 mg/kg/day, ip treated for 14 days measured 24 hrs after last dose (reference value: 5.4 +/- 1 logCFU/ml) co-treated with 25 mg/kg rifampin, ip bid. In kind it is functional.

Data set [16] is described as follows: Cmax in Escherichia coli ATCC 35218 infected Wistar rat tissue cage fluid at 100 mg/kg/day, ip measured on day 4. Format: ADME, organism-based, Interstitial fluid. Set-up: dose 100 mg/kg/day, route intraperitoneal.
Data set [17] has as its system Staphylococcus aureus. The data set is described as follows: Antimicrobial activity against […] Staphylococcus aureus ATCC 29213 tissue cage Wistar rat infected model assessed as bacterial load reduction at 100 mg/kg/day, ip treated for 14 days measured 24 hrs after last dose (reference value: 7.2 +/- 0.6 logCFU/ml). The settings on record: route intraperitoneal. In kind it is functional.

Data set [18] deals with Staphylococcus aureus. The data set is described as follows: Antimicrobial activity against […] Staphylococcus aureus ATCC 29213 tissue cage Wistar rat infected model assessed as bacterial load reduction at 100 mg/kg/day, ip treated for 7 days measured 24 hrs after last dose (reference value: 6.8 +/-0.8 logCFU/ml). In kind it is functional. The conditions noted are these: route intraperitoneal.

The test system of data set [19] is Staphylococcus aureus. The data set is described as follows: Antimicrobial activity against […] Staphylococcus aureus ATCC 29213 tissue cage Wistar rat infected model assessed as bacterial load reduction at 100 mg/kg/day, ip treated for 7 days measured 24 hrs after last dose (reference value: 6.8 +/-0.8 logCFU/ml) co-treated with 25 mg/kg rifampin, ip bid. In kind it is functional.

Data set [20] relates to Staphylococcus aureus. The data set is described as follows: Antimicrobial activity against […] Staphylococcus aureus ATCC 29213 tissue cage Wistar rat infected model assessed as bacterial load reduction at 50 mg/kg/day, ip treated for 7 days measured 24 hrs after last dose (reference value: 6.8 +/-0.8 logCFU/ml) co-treated with 25 mg/kg rifampin, ip bid. In kind it is functional.

Data set [21] can be described thus: Cmax in Escherichia coli ATCC 35218 infected Wistar rat tissue cage fluid at 50 mg/kg/day, ip measured on day 4. Format: ADME, organism-based, Interstitial fluid. Set-up: dose 50 mg/kg/day, route intraperitoneal.
Data set [22] is described as follows: AUC in Escherichia coli ATCC 35218 infected Wistar rat tissue cage fluid at 100 mg/kg/day, ip measured on day 4. In kind it is ADME, organism-based. More on the design: route intraperitoneal.
The test system of data set [23] is Staphylococcus aureus. The data set is described as follows: Antimicrobial activity against […] Staphylococcus aureus ATCC 29213 tissue cage Wistar rat infected model assessed as bacterial load reduction at 100 mg/kg/day, ip treated for 14 days measured 24 hrs after last dose (reference value: 7.2 +/- 0.6 logCFU/ml) co-treated with 25 mg/kg rifampin, ip bid. In kind it is functional.

≈ marks a conversion by molar mass, not a printed value. Calls of active or inactive are those of the source. The rule behind the calls is not given here.

The AUC is the area under the concentration-time curve, a measure of exposure. A higher AUC goes with high exposure. The Cmax is the peak of the concentration-time curve. As usually defined, the MBC is the lowest tested concentration that kills the bacteria rather than only halting them. Higher therefore signals weaker bactericidal potency. Take `CO[C@H]1/C=C/O[C@@]2(C)Oc3c(C)c(O)c4c(O)c(c(/C=N/N5CCN(C)CC5)c(O)c4c3C2=O)NC(=O)/C(C)=C\C=C\[C@H](C)[C@H](O)[C@@H](C)[C@@H](O)[C@@H](C)[C@H](OC(C)=O)[C@@H]1C` [RIFAMPIN]: the Ratio in [1] was 20260; in [6], 440. Moreover, the exposure (AUC) was 277 µg·h/mL in data set [2] and 304 µg·h/mL in data set [8]. Moreover, the log10CFU/ml in data set [3] was determined as 6.9. In addition, in data set [4], the Cmax was 6600 ng/mL. The minimum bactericidal concentration (MBC) in data set [5] worked out at 4 µg/mL (≈ 4.86 µM). Also, the result in data set [7] was Active.

Regarding `C[C@H]1COc2c(N3CCN(C)CC3)c(F)cc3c(=O)c(C(=O)O)cn1c23.C[C@H]1COc2c(N3CCN(C)CC3)c(F)cc3c(=O)c(C(=O)O)cn1c23.O` [LEVOFLOXACIN], the area under the curve (AUC) in data set [9] was determined as 106 µg·h/mL; in [10], 77 µg·h/mL; in data set [14], 68 µg·h/mL; in [22] it was 117 µg·h/mL. For the same molecule, the inhibition result in [11] is “inactive”. Also, the log10CFU/ml was 2.24 in [12]; 6.4 in [13]; 3.36 in data set [15]; 2.9 in [17]; 6.74 in data set [18]; 6.74 in data set [19]. The log10CFU/ml in [20] stood at 6.7; in [23] it was 3.37. Further, in [5], the MBC was > 8 µg/mL. Further, the Cmax in data set [16] worked out at 12000 ng/mL; in [21], 6000 ng/mL.

The values are drawn from ChEMBL document CHEMBL1687713 (Antimicrob Agents Chemother, 2008).
